Data set [1] in a line: Growth inhibition of human QSG7701 cells at 50 uM after 48 hrs by MTT assay. The following applies: read-out: GI. In short, it runs like this: (§1)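 QSG-7701 human hepatocytes seeded at 5×10^3 cells/mL in 96-well plates. Compounds were dissolved in DMSO and diluted in RPMI 1640 (final DMSO <0.1%), in triplicate, for 48 h. MTT (5 mg/mL stock) was added for 2 h, and formazan was dissolved in DMSO. OD was read at 570 nm (450 nm reference). IC50 is the concentration giving 50% absorbance reduction versus vehicle control.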
On the technique in general: Formazan colour is commonly taken as a measure of viable cells.

Data set [2] in a line: Growth inhibition of human QSG7701 cells after 48 hrs by MTT assay. The following applies: QSG7701, 48 h. The gist of the method: as §1
Data set [3] concerns Mus musculus. The experiment in a line: Immunostimulatory activity in Kunming mouse xenografted with […] cells assessed as change in spleen mass at 10 mg/kg, po qd for 10 days (reference value: 6.61 +/- 1.84 mg/kg). Format: functional. A general note: A xenograft is tissue or cells of one species grown in another, often human tumour cells in immunodeficient mice.
Data set [4] concerns Mus musculus. In words: Immunostimulatory activity in Kunming mouse xenografted with […] cells assessed as change in thymus mass at 5 mg/kg, po qd for 10 days (reference value: 1.83 +/- 0.85 mg/kg). Format: functional.
For data set [5], the system named is Mus musculus. In words: Immunostimulatory activity in Kunming mouse xenografted with […] cells assessed as change in thymus mass at 10 mg/kg, po qd for 10 days (reference value: 1.83 +/- 0.85 mg/kg). In kind it is functional.
The test system of data set [6] is Mus musculus. In words: Toxicity in Kunming mouse xenografted with human H22 cells assessed as change in body weight at 20 mg/kg, po qd for 10 days (reference value: 23.4 +/- 2.8 g). In kind it is organism-based. Details: dose 20 mg/kg, route oral. The following applies: in vivo, 240 h.
Data set [7] concerns Mus musculus. In words: Immunostimulatory activity in Kunming mouse xenografted with […] cells assessed as change in spleen mass at 5 mg/kg, po qd for 10 days (reference value: 6.61 +/- 1.84 mg/kg). In kind it is functional.
Data set [8] concerns H22 (Mus musculus). The experiment in a line: Antitumor activity against mouse H22 cells xenografted in Kunming mouse assessed as reduction in tumor weight at 5 mg/kg, po qd for 10 days. The following applies: 240 h.
The test system of data set [9] is Mus musculus. The experiment in a line: Toxicity in Kunming mouse xenografted with […] cells assessed as change in body weight at 20 mg/kg, po qd for 10 days (reference value: 24.8 +/- 1.1 g). In kind it is organism-based. The arrangement: dose 20 mg/kg, route oral. The following applies: in vivo, 240 h.
The subject of data set [10] is H22. In words: Antitumor activity against human H22 cells xenografted in Kunming mouse assessed as reduction in tumor volume at 20 mg/kg, po qd for 10 days. The following applies: 240 h, read-out: INH.

pIC50: −log10 of the molar value.

Consider `CC(C)=CCC[C@](C)(O)[C@H]1CC[C@]2(C)[C@@H]1[C@H](O)C[C@@H]1[C@@]3(C)CC[C@H](O[C@@H]4O[C@H](CO)[C@@H](O)[C@H](O)[C@H]4O)C(C)(C)[C@@H]3CC[C@]12C` [GINSENOSIDE RH2], for which, in [1], the inhibition at 48 h, 50 µM was 83%. The compound further had a negative logarithm of the IC50 (pIC50) in data set [2] of 4.43. The Activity is on record as 5.35 mg/g in data set [3]; 2.25 mg/g in data set [4]; 2.09 mg/g in [5]; 23.2 g in data set [6]; 5.48 mg/g in data set [7]. For the same compound, the inhibition in vivo at 5 mg/kg in data set [8] was determined as 53%.
As to `CCCCCCCC(=O)OC[C@H]1O[C@@H](O[C@H]2CC[C@]3(C)[C@H]4C[C@@H](OC(=O)CCCCCCC)[C@@H]5[C@@H]([C@@](C)(O)CCC=C(C)C)CC[C@@]5(C)[C@]4(C)CC[C@H]3C2(C)C)[C@H](O)[C@@H](O)[C@@H]1O`, the inhibition at 48 h, 50 µM in data set [1] was 18%. The compound also showed a pIC50 in data set [2] of 4.09. The Activity in data set [3] is listed as 6.31 mg/g; in data set [4], 2.15 mg/g; in data set [5] it was 3.42 mg/g; in data set [9] it was 27.1 g; in [7], 5.27 mg/g. The inhibition in vivo at 5 mg/kg in data set [8] is 52%.
`O=P1(N(CCCl)CCCl)NCCCO1` (configuration not stated) [CYCLOPHOSPHAMIDE ANHYDROUS]: the inhibition in vivo at 20 mg/kg in data set [10] worked out at 72%.

The term pIC50 denotes the IC50 on a negative log10 scale, so that one unit is a factor of ten.

Values taken from ChEMBL document CHEMBL1944612, “Structural modification of ginsenoside Rh(2) by fatty acid esterification and its detoxification property in antitumor” (Bioorg Med Chem Lett, 2012).
